Reference: paper PMC4145632 (ACS Chemical Biology, 2014)

Assays:
HPV-positive cell lines [1] = settings: cited from earlier work
HPV-positive cell lines [2] = settings: HPV-positive cell lines ref 33; cited from earlier work
PA-1/E6 cells [3] = experiment: p53 level Western blot in PA-1/E6 cells; format: cell-based, human; settings: PA-1/E6, Western blot of remaining cells after treatment
In short: (§1)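 PA-1 and PA-1/HPV16 E6 cells treated with test compound at the same concentrations used for the resazurin viability test. Remaining cells washed, lysed in RIPA buffer with protease inhibitors and protein normalised by BCA. Lysates resolved by SDS-PAGE, transferred to PVDF and immunoblotted for p53.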

E6M = experiment: Fluorescent E6 thermal stability assay; format: binding, HPV16; settings: E6M melting curve 20-80 °C, 4 µM E6M, 10 µM compound
In short: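 Full-length untagged E6M: bacterially expressed 6xHis-SUMO fusion, SUMO-protease cleaved, SUMO removed on Ni-NTA. E6M mixed in buffer with SYPRO orange and test compound in DMSO, or DMSO control. Controls: protein only, compound only. Heated 20–80 °C in a real-time PCR instrument; fluorescence at 580 nm (dye bound to protein) read against temperature. Run in replicate.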

E6–E6AP interaction = E6–E6AP interaction (Human papillomavirus type 16, UniProt P03126); experiment: ELISA-based E6–E6AP association assay; format: binding, HPV16; settings: E6M-GST / MBP-E6AP association
HCT116 cells [4] = experiment: p53 level Western blot in HCT116 cells; format: cell-based, human
In short: (§2)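 Cells plated, then dosed next day with increasing concentrations of test compound in DMSO, or DMSO control, for 48 h. HCT116 (colon, wild-type p53) got the same concentrations as SiHa/HeLa. Cells washed twice, lysed in RIPA buffer with protease inhibitors, and protein normalised by BCA. Lysates run on SDS-PAGE, transferred to PVDF and probed with anti-p53 antibody.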

HeLa cells = experiment: Cell proliferation in HeLa cells; format: cell-based, human; settings: data not shown
SiHa cells = experiment: Cell proliferation in SiHa cells; format: cell-based, human; settings: data not shown
HCT116 cells [5] = experiment: MTS cytotoxicity assay in HCT116 cells; format: cell-based, human; settings: HCT116, 48 h, all concentrations tested 1.6–25 μM
PA-1/E6 cells [6] = experiment: Resazurin cell viability, PA-1/E6 cells; format: cell-based, human; settings: PA-1/E6, 24 h
In short: (§3)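 Cells plated on day 1; test compound in DMSO, or DMSO, added on day 2. Puromycin as control. Flavonoid compounds and puromycin incubated 24 h. Resazurin then added to 5 μM final for 1 h; resorufin fluorescence read at 590 nm as a surrogate for viability. Cells: HCT116, parental PA-1 (human ovarian teratocarcinoma) or PA-1 stably transfected with HPV16 E6.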

[7] = Resazurin cell viability, PA-1/E6 cells; format: cell-based, human; settings: human, PA-1/E6 cells (PA-1 cells stably transfected with E6)
In short: as §3

SiHa (HPV16 integrated) = experiment: p53 level Western blot in SiHa cells; format: cell-based, human; settings: 48 h, compound 1–10 μM
In short: as §2

HeLa (HPV18 integrated) = experiment: p53 level Western blot in HeLa cells; format: cell-based, human; settings: 48 h, compound 1–10 μM
In short: as §2

PA-1 cells = experiment: p53 level Western blot in PA-1 cells; format: cell-based, human; settings: PA-1, Western blot of remaining cells after treatment
In short: as §1

PA-1 parental cells = experiment: Resazurin cell viability, PA-1 parental cells; format: cell-based, human; settings: 24 h
In short: as §3

HCT116 cells [8] = experiment: Resazurin cell viability, HCT116 cells; format: cell-based, human; settings: HCT116, 24 h
In short: as §3

[9] = HCT116, same concentrations as viability test (Figure 6B)

Chain of E6–E6AP interaction (P03126 whole entry): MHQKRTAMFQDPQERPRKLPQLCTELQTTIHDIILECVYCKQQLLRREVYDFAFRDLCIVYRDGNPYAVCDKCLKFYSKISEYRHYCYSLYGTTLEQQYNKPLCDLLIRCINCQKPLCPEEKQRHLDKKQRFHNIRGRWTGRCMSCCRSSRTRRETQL
Chain of E6–E6AP interaction (Q05086 363-440, further chain): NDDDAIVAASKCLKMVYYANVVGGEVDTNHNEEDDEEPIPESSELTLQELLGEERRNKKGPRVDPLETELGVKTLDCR

Structure (SMILES)	p53 levels (PA-1/E6 cells [3])	ELISA IC50 (stated in words) (E6–E6AP interaction)	p53 levels (HCT116 cells [4]; [9])	Inhibition of cell proliferation (HeLa cells)	Inhibition of cell proliferation (SiHa cells)	Cell viability (resazurin) (PA-1/E6 cells [6])	viability at 24 h [7] [%]	p53 levels (PA-1 cells)	other results
O=c1cc(-c2ccc(O)c(O)c2)oc2cc(O)cc(O)c12 [luteolin]	–	–	–	–	–	–	–	–	Viability of HPV-positive cell lines (HPV-positive cell lines [1]): decreased viability; p53 and p21Cip1/Waf1 protein (HPV-positive cell lines [2]): increase in p53 and p21^Cip1/Waf1 protein
O=c1c(O)c(-c2ccc(O)c(O)c2)oc2c(O)c(O)cc(O)c12 [Gossypetin]	concentration dependent increase	sub-micromolar	unchanged	did not observe an inhibition of cell proliferation	did not observe an inhibition of cell proliferation	sensitive	> 50	unchanged	Thermal Stability (E6M): stabilizes E6M; Toxicity (MTS) (HCT116 cells [5]): not toxic; p53 levels (SiHa (HPV16 integrated)): significant increase in p53 levels; p53 levels (HeLa (HPV18 integrated)): significant increase in p53 levels
COc1ccc(C[C@H](N)C(=O)N[C@H]2[C@@H](O)[C@H](n3cnc4c(N(C)C)ncnc43)O[C@@H]2CO)cc1 [Puromycin, reference compound]	–	–	–	–	–	equally cytotoxic	–	–	Cell viability (resazurin) (PA-1 parental cells): equally cytotoxic; Cell viability (resazurin) (HCT116 cells [8]): equally cytotoxic
CC[n+]1c(-c2ccccc2)c2cc(N)ccc2c2ccc(N)cc21 [ethidium bromide, Ethidium bromide, reference compound]	–	–	–	–	–	–	–	–	p53 levels (HCT116 cells [4]; HCT116 (HPV-negative, wild-type p53), 48 h, Western blot): effectively stabilized p53
O=c1cc(-c2ccccc2)oc2cc(O)c(O)c(O)c12 [baicalein]	concentration dependent increase	sub-micromolar	unchanged	did not observe an inhibition of cell proliferation	did not observe an inhibition of cell proliferation	sensitive	> 50	unchanged	–
